From ChEMBL document CHEMBL1240446, “Synthesis and biological activities of novel amine-derived bis-azoles as potential antibacterial and antifungal agents” (2010)
Converted amounts (≈) assume the structure as drawn.

Experiments:
Type in all cases: functional
Aspergillus fumigatus = test: Antifungal activity against Aspergillus fumigatus ATCC 96918 after 24 hrs by micro-broth dilution method; conditions: ATCC 96918, 24 h
In short: (§1)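 Broth microdilution per NCCLS. Spore suspension in sterile distilled water, taken from 1-day-old cultures on Sabouraud agar, final 1–5×10^3 spores/mL. Compounds diluted from stocks in RPMI 1640 to eleven concentrations, 0.25–256 µg/mL. Incubation 35 °C, 24 h. Growth scored visually and spectrophotometrically. MIC is the lowest concentration arresting fungal growth.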

Bacillus = test: Antibacterial activity against Bacillus proteus ATCC 13315 after 24 hrs by micro-broth dilution method; conditions: ATCC 13315, 24 h
In short: (§2)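 MIC by broth microdilution following NCCLS methods. Inoculum adjusted in sterile saline to 1×10^4–1×10^5 CFU. Compounds from DMSO stocks, two-fold serial dilutions in Mueller-Hinton broth at 256 down to 0.25 µg/mL. Incubation 37 °C, 24 h. DMSO solvent control at matching dilutions. Growth read visually and spectrophotometrically. MIC is the lowest concentration arresting growth.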

Bacillus subtilis = test: Antibacterial activity against Bacillus subtilis ATCC 21216 after 24 hrs by micro-broth dilution method; conditions: ATCC 21216, 24 h; in short: as §2
Candida albicans = test: Antifungal activity against Candida albicans ATCC 76615 after 24 hrs by micro-broth dilution method; conditions: ATCC 76615, 24 h; in short: as §1
Staphylococcus aureus [1] = test: Antibacterial activity against methicillin-resistant Staphylococcus aureus N315 after 24 hrs by micro-broth dilution method; conditions: N315, 24 h
In short: (§3)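 Broth microdilution per NCCLS in Mueller-Hinton broth. Inoculum adjusted in sterile saline to 1×10^4–1×10^5 CFU. Compounds taken from DMSO stocks and serially diluted two-fold to final 256–0.25 µg/mL (11 levels). Incubation 37 °C, 24 h, with a DMSO solvent control. Growth read visually and spectrophotometrically. MIC is the lowest concentration that arrests growth.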

Pseudomonas aeruginosa = test: Antibacterial activity against Pseudomonas aeruginosa ATCC 27853 after 24 hrs by micro-broth dilution method; conditions: ATCC 27853, 24 h; in short: as §2
Escherichia coli = test: Antibacterial activity against Escherichia coli ATCC 25922 after 24 hrs by micro-broth dilution method; conditions: ATCC 25922, 24 h; in short: as §2
Staphylococcus aureus [2] = test: Antibacterial activity against Staphylococcus aureus ATCC 29213 after 24 hrs by micro-broth dilution method; conditions: ATCC 29213, 24 h; in short: as §3

In the case of `Clc1ccccc1CN(CCn1cncn1)CCn1cncn1`, the MIC (Aspergillus fumigatus) is reported as greater than 256 µg/mL, the MIC (Bacillus) is reported as greater than 256 µg/mL and the MIC (Bacillus subtilis) is reported as greater than 256 µg/mL. The MIC (Candida albicans) was greater than 256 µg/mL, the MIC (Staphylococcus aureus [1]) was greater than 256 µg/mL and the MIC (Pseudomonas aeruginosa) was 128 µg/mL (≈ 386 µM). For the same molecule, the MIC (Escherichia coli) was 256 µg/mL (≈ 772 µM) and the MIC (Staphylococcus aureus [2]) was greater than 256 µg/mL.
For `Cl.Clc1ccc(CN(CCn2cncn2)CCn2cncn2)cc1Cl`, the MIC (Aspergillus fumigatus) was 256 µg/mL, the MIC (Bacillus) was 0.25 µg/mL and the MIC (Bacillus subtilis) was 16 µg/mL. The MIC (Candida albicans) was 128 µg/mL, the MIC (Staphylococcus aureus [1]) was 32 µg/mL and the MIC (Pseudomonas aeruginosa) was 32 µg/mL. The MIC (Escherichia coli) was 32 µg/mL and the MIC (Staphylococcus aureus [2]) was 32 µg/mL.
Molecule `Fc1ccc(CN(CCn2cncn2)CCn2cncn2)c(F)c1` has an MIC (Aspergillus fumigatus) greater than 256 µg/mL, an MIC (Bacillus) greater than 256 µg/mL and an MIC (Bacillus subtilis) of 64 µg/mL (≈ 192 µM). For the same molecule, the MIC (Candida albicans) was greater than 256 µg/mL, the MIC (Staphylococcus aureus [1]) was greater than 256 µg/mL and the MIC (Pseudomonas aeruginosa) was 8 µg/mL (≈ 24 µM). For the same molecule, the MIC (Escherichia coli) was 64 µg/mL (≈ 192 µM) and the MIC (Staphylococcus aureus [2]) was 128 µg/mL (≈ 384 µM).
With `Clc1ccccc1CN(CCn1ccnc1)CCn1ccnc1` the MIC (Aspergillus fumigatus) was greater than 256 µg/mL, the MIC (Bacillus) was greater than 256 µg/mL and the MIC (Bacillus subtilis) was greater than 256 µg/mL. The MIC (Candida albicans) was greater than 256 µg/mL, the MIC (Staphylococcus aureus [1]) was 256 µg/mL (≈ 776 µM) and the MIC (Pseudomonas aeruginosa) was 256 µg/mL (≈ 776 µM). It also gave an MIC (Escherichia coli) of 16 µg/mL (≈ 48.5 µM) and an MIC (Staphylococcus aureus [2]) of 128 µg/mL (≈ 388 µM).
`Fc1ccc(CN(CCn2ccnc2)CCn2ccnc2)c(F)c1.O=[N+]([O-])O` gave an MIC (Aspergillus fumigatus) greater than 256 µg/mL, an MIC (Bacillus) of 64 µg/mL and an MIC (Bacillus subtilis) of 16 µg/mL. It also gave an MIC (Candida albicans) of 128 µg/mL, an MIC (Staphylococcus aureus [1]) of 32 µg/mL and an MIC (Pseudomonas aeruginosa) of 64 µg/mL. It also gave an MIC (Escherichia coli) of 32 µg/mL and an MIC (Staphylococcus aureus [2]) of 32 µg/mL.
With `Clc1ccc(CN(CCn2cncn2)CCn2cncn2)c(Cl)c1.O=[N+]([O-])O` the MIC (Aspergillus fumigatus) was 128 µg/mL, the MIC (Bacillus) was 8 µg/mL and the MIC (Bacillus subtilis) was 128 µg/mL. It also gave an MIC (Candida albicans) of 0.25 µg/mL, an MIC (Staphylococcus aureus [1]) of 256 µg/mL and an MIC (Pseudomonas aeruginosa) of 16 µg/mL. It also gave an MIC (Escherichia coli) of 64 µg/mL and an MIC (Staphylococcus aureus [2]) of 32 µg/mL.
For `Clc1ccc(CN(CCn2ccnc2)CCn2ccnc2)c(Cl)c1`, the MIC (Aspergillus fumigatus) was greater than 256 µg/mL, the MIC (Bacillus) was 32 µg/mL (≈ 87.8 µM) and the MIC (Bacillus subtilis) was 32 µg/mL (≈ 87.8 µM). The MIC (Candida albicans) was 128 µg/mL (≈ 351 µM), the MIC (Staphylococcus aureus [1]) was 16 µg/mL (≈ 43.9 µM) and the MIC (Pseudomonas aeruginosa) was 4 µg/mL (≈ 11 µM). It also gave an MIC (Escherichia coli) of 16 µg/mL (≈ 43.9 µM) and an MIC (Staphylococcus aureus [2]) of 8 µg/mL (≈ 22 µM).
`Cl.Clc1ccc(CN(CCn2ccnc2)CCn2ccnc2)cc1Cl` gave an MIC (Aspergillus fumigatus) of 32 µg/mL, an MIC (Bacillus) of 16 µg/mL and an MIC (Bacillus subtilis) of 4 µg/mL. It also gave an MIC (Candida albicans) greater than 256 µg/mL, an MIC (Staphylococcus aureus [1]) of 8 µg/mL and an MIC (Pseudomonas aeruginosa) of 32 µg/mL. It also gave an MIC (Escherichia coli) of 4 µg/mL and an MIC (Staphylococcus aureus [2]) of 4 µg/mL.
`OCCN(CCO)Cc1ccc(F)cc1F` was tested, and the MIC (Aspergillus fumigatus) was greater than 256 µg/mL, the MIC (Bacillus) was 256 µg/mL (≈ 1110 µM) and the MIC (Bacillus subtilis) was 256 µg/mL (≈ 1110 µM). It also gave an MIC (Candida albicans) of 256 µg/mL (≈ 1110 µM), an MIC (Staphylococcus aureus [1]) greater than 256 µg/mL and an MIC (Pseudomonas aeruginosa) of 256 µg/mL (≈ 1110 µM). For the same molecule, the MIC (Escherichia coli) was 128 µg/mL (≈ 554 µM) and the MIC (Staphylococcus aureus [2]) was 256 µg/mL (≈ 1110 µM).
In the case of `OCCN(CCO)Cc1cccc(Cl)c1`, the MIC (Aspergillus fumigatus) is reported as greater than 256 µg/mL, the MIC (Bacillus) is reported as greater than 256 µg/mL and the MIC (Bacillus subtilis) is reported as greater than 256 µg/mL. The MIC (Candida albicans) was greater than 256 µg/mL, the MIC (Staphylococcus aureus [1]) was greater than 256 µg/mL and the MIC (Pseudomonas aeruginosa) was greater than 256 µg/mL. For the same molecule, the MIC (Escherichia coli) was greater than 256 µg/mL and the MIC (Staphylococcus aureus [2]) was greater than 256 µg/mL.
Work on `Clc1ccc(CN(CCn2ccnc2)CCn2ccnc2)c(Cl)c1.O=[N+]([O-])O` yielded an MIC (Aspergillus fumigatus) greater than 256 µg/mL, an MIC (Bacillus) of 64 µg/mL and an MIC (Bacillus subtilis) of 16 µg/mL. For the same molecule, the MIC (Candida albicans) was 128 µg/mL, the MIC (Staphylococcus aureus [1]) was 16 µg/mL and the MIC (Pseudomonas aeruginosa) was 4 µg/mL. The MIC (Escherichia coli) was 32 µg/mL and the MIC (Staphylococcus aureus [2]) was 16 µg/mL.
For `O=C(N[C@H](CO)[C@H](O)c1ccc([N+](=O)[O-])cc1)C(Cl)Cl` [CHLORAMPHENICOL], the MIC (Bacillus) was 8 µg/mL (≈ 24.8 µM), the MIC (Bacillus subtilis) was 8 µg/mL (≈ 24.8 µM) and the MIC (Staphylococcus aureus [1]) was 16 µg/mL (≈ 49.5 µM). The MIC (Pseudomonas aeruginosa) was 64 µg/mL (≈ 198 µM), the MIC (Escherichia coli) was 8 µg/mL (≈ 24.8 µM) and the MIC (Staphylococcus aureus [2]) was 8 µg/mL (≈ 24.8 µM).
In the case of `Cc1cc2ncn(CCN(CCn3cnc4cc(C)c(C)cc43)Cc3ccc(Cl)cc3Cl)c2cc1C`, the MIC (Aspergillus fumigatus) is reported as greater than 256 µg/mL, the MIC (Bacillus) is reported as 32 µg/mL (≈ 61.5 µM) and the MIC (Bacillus subtilis) is reported as 64 µg/mL (≈ 123 µM). For the same molecule, the MIC (Candida albicans) was greater than 256 µg/mL, the MIC (Staphylococcus aureus [1]) was greater than 256 µg/mL and the MIC (Pseudomonas aeruginosa) was 128 µg/mL (≈ 246 µM). For the same molecule, the MIC (Escherichia coli) was 16 µg/mL (≈ 30.7 µM) and the MIC (Staphylococcus aureus [2]) was 128 µg/mL (≈ 246 µM).
`OCCN(CCO)Cc1ccc(Cl)cc1` showed an MIC (Aspergillus fumigatus) greater than 256 µg/mL, an MIC (Bacillus) of 256 µg/mL (≈ 1110 µM) and an MIC (Bacillus subtilis) greater than 256 µg/mL. For the same molecule, the MIC (Candida albicans) was greater than 256 µg/mL, the MIC (Staphylococcus aureus [1]) was greater than 256 µg/mL and the MIC (Pseudomonas aeruginosa) was 256 µg/mL (≈ 1110 µM). For the same molecule, the MIC (Escherichia coli) was 256 µg/mL (≈ 1110 µM) and the MIC (Staphylococcus aureus [2]) was greater than 256 µg/mL.
`OC(Cn1cncn1)(Cn1cncn1)c1ccc(F)cc1F` [FLUCONAZOLE] gave an MIC (Aspergillus fumigatus) of 256 µg/mL (≈ 836 µM) and an MIC (Candida albicans) of 0.5 µg/mL (≈ 1.63 µM).
In the case of `OCCN(CCO)Cc1ccccc1Cl`, the MIC (Aspergillus fumigatus) is reported as greater than 256 µg/mL, the MIC (Bacillus) is reported as 256 µg/mL (≈ 1110 µM) and the MIC (Bacillus subtilis) is reported as greater than 256 µg/mL. The MIC (Candida albicans) was greater than 256 µg/mL, the MIC (Staphylococcus aureus [1]) was greater than 256 µg/mL and the MIC (Pseudomonas aeruginosa) was greater than 256 µg/mL. The MIC (Escherichia coli) was greater than 256 µg/mL and the MIC (Staphylococcus aureus [2]) was greater than 256 µg/mL.
`CCn1cc(C(=O)O)c(=O)c2cc(F)c(N3CCNCC3)cc21` [NORFLOXACIN] gave an MIC (Bacillus) of 1 µg/mL (≈ 3.13 µM), an MIC (Bacillus subtilis) of 1 µg/mL (≈ 3.13 µM) and an MIC (Staphylococcus aureus [1]) of 0.25 µg/mL (≈ 0.783 µM). It also gave an MIC (Pseudomonas aeruginosa) of 2 µg/mL (≈ 6.26 µM), an MIC (Escherichia coli) of 0.5 µg/mL (≈ 1.57 µM) and an MIC (Staphylococcus aureus [2]) of 0.25 µg/mL (≈ 0.783 µM).
